Compounds with a hit are over-represented: about 3.5% of the library has one in this group of screens.
RGS4 inh – RGS4 inhibitors, primary screen, cell-based, HEK293 M3R inducible RGS4, calcium flux; Regulator of G-protein signaling 4 (Homo sapiens), P49798; Fluo-4 calcium flux; active compounds read high; triggered by carbachol at its EC20; B-score at 10 µM; hit rate 0.45% among 310,000; AID 463165, 2010;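 active = B-score, a plate-corrected calcium signal, over three deviations above library mean, with baseline fluorescence within five deviations of library mean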;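 also: RGS4 expression induced by doxycycline in cells with stable M3 receptor; B-score is computed from the integrated fluorescence ratio over baseline after carbachol; higher B-score means a larger calcium signal and so more RGS4 inhibition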
Target sequence (P49798 whole entry, looked up): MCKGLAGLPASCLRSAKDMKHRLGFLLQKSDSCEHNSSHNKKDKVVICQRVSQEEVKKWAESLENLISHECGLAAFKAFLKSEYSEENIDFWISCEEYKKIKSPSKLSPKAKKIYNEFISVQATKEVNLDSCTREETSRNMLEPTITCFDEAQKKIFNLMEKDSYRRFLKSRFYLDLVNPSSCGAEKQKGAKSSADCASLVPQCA
RGS4 act – RGS4 potentiators or activators, primary screen, cell-based, HEK293 M3R inducible RGS4, calcium flux; carbachol calcium flux Fluo4; active compounds read low; B-score at 10 µM; hit rate 0.92% among 310,000; AID 463111, 2010;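 active = B-score of the integrated calcium signal more than 4 SD below the library mean, with starting fluorescence not abnormally high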;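 also: negative B-score means reduced calcium response which marks RGS4 activation or potentiation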
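Detection: kinetic calcium fluorescence imaging with Fluo4-AM dye, 2 µM / Material: HEK293 cells with stable M3R and inducible RGS4 / Schedule: recording 10 s baseline at 1 Hz, 100 s post-agonist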
MrgX1 ag – agonists of human MrgX1 receptor, primary screen, HEK293 cells, Fluo-4 calcium flux | AID 588627, 2011 | hit rate 0.44% among 310,000 | Fluo-4 calcium fluorescence, agonist mode; active compounds read high | B-score at 10 µM;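 active = calcium response B-score plate-corrected fluorescence ratio at least 3 library SD, with starting fluorescence B-score inside 5 SD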
Target sequence (Q96LB2 whole entry, looked up): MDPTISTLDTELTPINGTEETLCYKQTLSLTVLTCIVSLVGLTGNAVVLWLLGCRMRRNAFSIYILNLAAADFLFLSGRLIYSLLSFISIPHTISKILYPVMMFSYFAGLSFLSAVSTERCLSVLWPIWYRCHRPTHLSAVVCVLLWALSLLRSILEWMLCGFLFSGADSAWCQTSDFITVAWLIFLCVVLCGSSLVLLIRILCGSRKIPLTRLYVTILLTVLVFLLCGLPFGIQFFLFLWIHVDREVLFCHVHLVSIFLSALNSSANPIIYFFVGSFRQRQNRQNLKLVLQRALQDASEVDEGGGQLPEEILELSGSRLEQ
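Test system: Stable human MrgX1 HEK293 cell line | Schedule: Overnight plating before 1 h dye loading | Read-out basis: Baseline-normalised fluorescence change ratio, B-scored | Detection: Kinetic calcium dye fluorescence, Fluo-4 NW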
MrgX1 allo act – positive allosteric modulators of MrgX1, primary screen, HEK293 cells, Fluo-4 calcium flux. Mas-related G-protein coupled receptor member X1 (Homo sapiens), Q96LB2. FDSS; active compounds read high. B-score at 10 µM. hit rate 0.63% among 310,000;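 active = plate-corrected calcium response at least 3 library SD above typical, normal starting fluorescence, not activating the receptor alone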;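 also: compound read alongside a low EC10 to EC30 dose of BAM8-22 agonist; peak minus trough fluorescence over baseline measured at the second addition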
MrgX1 antag – antagonists of human MrgX1 receptor, primary screen, HEK293 cells, Fluo-4 calcium flux; Mas-related G-protein coupled receptor member X1 (Homo sapiens), Q96LB2; AID 588676, 2011; B-score at 10 µM; hit rate 1.3% among 310,000; BAM8-22 antagonism; active compounds read low;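 active = calcium-response B-score plate-corrected more than 3 library SD below zero, starting fluorescence within 5 deviations, no agonist response on first addition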;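 also: peak minus trough fluorescence over baseline after final BAM8-22 challenge near maximal dose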
RGS4 inh valid – enhanced carbachol calcium response, M3R/RGS4 cells, RGS4 inhibitor project, cell-based, validation screen, HEK293 M3R/RGS4, calcium flux; shares compounds with RGS4 inh; carbachol calcium Fluo-4 fluorescence; carbachol added at its EC20; 0 = buffer wells, 100 = carbachol control; calcium response, % at 10 µM; hit rate 65% among 1,700;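 active = duplicate-averaged calcium response above the buffer-only control mean plus 5 SD of those controls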;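 also: integrated fluorescence ratio F max minus min over baseline F0; higher response in RGS4-induced cells means RGS4 inhibition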
RGS4 uninduced – carbachol calcium response in non-induced M3R cells, confirmation, counter-screen for RGS4 inhibitor project, cell-based, HEK293 M3R. shares compounds with RGS4 inh. carbachol calcium Fluo-4; submaximal (EC20) carbachol stimulus; buffer wells 0%, carbachol control wells 100%. activity (percent), % at 10 µM. hit rate 20% among 1,900; call rule not given here;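 also: RGS4 induction absent so cells express M3R without RGS4; higher means more calcium signal and flags a non-specific hit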
M3R basal Ca ctr – second RGS4 inhibitor counter-screen in uninduced cells lacking carbachol; shares compounds with RGS4 inh; HEK293 M3R/RGS4 non-induced, Fluo-4 calcium, no carbachol; normalised: buffer wells 0%, carbachol wells 100%; calcium response (agonist-mode artifact), % at 10 µM; hit rate 22% among 1,900; AID 493001;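 active = duplicate-averaged calcium rise in uninduced cells above buffer wells' mean plus 5 SD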
MrgX1 ag confirm – MrgX1 receptor agonists, duplicate retest, confirmation, HEK293 cells, Fluo-4 calcium flux; shares compounds with MrgX1 ag; Fluo-4 calcium fluorescence, FDSS; activation, % at 10 µM; hit rate 78% among 600; AID 602412, 2012;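 active = calcium signal rise, corrected for plate position, at least 3 library SD high, with starting brightness within 5 such deviations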
MrgX1 antag conf – MrgX1 receptor antagonists, duplicate retest, confirmation, HEK293 cells, Fluo-4 calcium flux; shares compounds with MrgX1 antag; BAM8-22 calcium flux; active compounds read low; remaining BAM8-22 calcium response % of control (active compounds read low), % at 10 µM; hit rate 19% among 2,300; AID 602420, 2012;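 active = remaining agonist calcium response no higher than 100% minus 3 SD of agonist-only control wells, with starting fluorescence near control levels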;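 also: agonist BAM8-22 given at a near maximal EC90 to ECmax level; peak minus minimum fluorescence divided by baseline after agonist addition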
HEK293 Ca flux – nonspecific calcium signal in parental HEK293, confirmation, counter-screen for MrgX1 antagonist project, parental HEK293 cells, Fluo-4 calcium flux | Fluo-4 calcium fluorescence, FDSS | hit rate 2% among 4,000 | shares compounds with MrgX1 antag | fluorescence ratio F(max-min)/F0 at 10 µM;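 active = duplicate-averaged calcium fluorescence ratio at least three times the standard deviation of buffer wells, a nonspecific response in parental cells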
HEK293 Ca counter – calcium response in parental HEK293 cells, primary screen, counter-screen for MrgX1 allosteric activator project, cell-based, Fluo-4 calcium flux, duplicate | shares compounds with MrgX1 antag | Fluo-4 fluorescence ratio; active compounds read high | fluorescence ratio F(max-min)/F0 at 10 µM | hit rate 0.4% among 4,000 | AID 624114, 2012;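 active = calcium fluorescence ratio, averaged over duplicates, at least 3 SD of the buffer-well ratio, meaning a nonspecific response in receptor-free cells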;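 also: untransfected parental HEK293 lacking MrgX1 used as counterscreen for MrgX1 allosteric activators; fluorescence change taken during the second addition on a kinetic imager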
HEK293 Ca cntr2 – calcium response in parental HEK293 cells, primary screen, counter-screen for MrgX1 agonist project, cell-based, Fluo-4 calcium flux, duplicate, agonist mode | shares compounds with MrgX1 antag | fluorescence ratio F(max-min)/F0 at 10 µM | Fluo-4 calcium fluorescence (FDSS); active compounds read high | hit rate 8.7% among 4,000;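 active = calcium fluorescence ratio at least three times the spread of buffer wells, meaning a non-specific response in parental cells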
The depositor's hits bear a star; i = inactive; . = no result shown.

SMILES | RGS4 inh | RGS4 act | MrgX1 ag | MrgX1 allo act | MrgX1 antag | MrgX1 ag confirm | HEK293 Ca flux | HEK293 Ca counter | HEK293 Ca cntr2 | others
CC(=O)Nc1ccc(S(=O)(=O)/N=C2\SCCN2S(=O)(=O)c2ccc(NC(C)=O)cc2)cc1 | i | i | 41* | i | i | 270%* | i | i | i
CCOC(=O)[C@@H]1[C@H]2COc3ccccc3[C@@H]2N2C(=O)N(c3cccc(C)c3)C(=O)[C@]12C | i | i | i | i | -5.8* | . | i | i | i | RGS4 inh valid=i;RGS4 uninduced=i;M3R basal Ca ctr=i;MrgX1 antag conf=i
CCOc1ccc(C(C)=O)cc1CSC(=N)N | i | i | 30* | i | i | 164%* | i | i | i
COc1cc(/C=C2/C(=N)N3C(SC)=NSC3=NC2=O)ccc1OC(=O)c1ccco1 | i | i | 71* | i | i | 227%* | i | i | 48*
O=C(c1ccc([N+](=O)[O-])s1)N1CCc2ccccc21 | i | i | i | i | i | . | . | . | .
O=S(=O)(Nc1cccc(-c2ccc3nncn3n2)c1)c1cc(F)ccc1F | i | i | 45* | i | i | 204%* | i | i | i
Cc1ccc(C(=O)N/C(=C\c2ccccc2)C(=O)NCc2cccnc2)cc1 | i | i | i | i | i | . | . | . | . | RGS4 inh valid=i;RGS4 uninduced=i;M3R basal Ca ctr=i
CCc1cccc(CC)c1NC(=S)NCCc1c(C)[nH]c2ccc(C)cc12 | i | i | i | i | i | . | . | . | . | RGS4 uninduced=i;M3R basal Ca ctr=i
Nc1nc(Nc2ccc(Cl)cc2)nc(NCc2ccco2)c1[N+](=O)[O-] | i | i | i | i | i | . | . | . | . | RGS4 uninduced=i;M3R basal Ca ctr=i
CCOc1cc(CNc2ccc(N3CCCC3)cc2)cc(Cl)c1OC | 5.1* | i | i | i | i | . | . | . | . | RGS4 inh valid=14%*;RGS4 uninduced=i;M3R basal Ca ctr=i
COc1ccc(-n2c(O)c(/C=N/NS(=O)(=O)c3ccc(C)cc3)c3ccccc3c2=O)cc1OC | i | -7* | 86* | i | i | 199%* | i | i | 67*
O=C1/C(=C\c2ccc(O)c(O)c2)SC(=S)N1Cc1ccccc1 | 14* | i | i | i | -12* | . | 0.31* | i | i | RGS4 inh valid=16%*;RGS4 uninduced=36%*;M3R basal Ca ctr=42%*;MrgX1 antag conf=i
c1ccc2c(c1)NC1(CCCC1)n1c-2nc2ccccc21 | i | i | 29* | i | i | 144%* | i | i | i
CCOCCCNCc1ccc(OCc2ccccc2Cl)cc1 | i | i | i | i | i | . | . | . | .
CCOc1ccccc1N1CCN(Cc2cccc(OC)c2OC)CC1 | i | i | i | i | i | . | . | . | .
C/C(=N/NC(=O)CN1CCN(Cc2ccccc2Cl)CC1)c1cccnc1 | i | i | i | i | i | . | . | . | .
O=C(CSc1c2c(nc3cc(Cl)ccc13)CCCC2)NCCCN1CCOCC1 | i | i | i | i | i | . | . | . | .
NC(=O)C1=NOC(CNc2ncc(C(F)(F)F)cc2Cl)C1 (stereo not given) | i | i | i | i | i | . | . | . | . | RGS4 inh valid=i;RGS4 uninduced=i;M3R basal Ca ctr=i
COc1ccc(C)cc1S(=O)(=O)NC(C)C(=O)Nc1ccc2c(c1)OCO2 (stereo not given) | i | i | i | i | i | . | . | . | .
CCOC(=O)[C@@H]1[C@H]2COc3ccccc3[C@H]2N2C(=O)N(c3ccc(OC)cc3)C(=O)[C@]12C | i | i | i | i | -6.3* | . | i | i | i | RGS4 inh valid=i;RGS4 uninduced=i;M3R basal Ca ctr=i;MrgX1 antag conf=i
COCC(=O)c1[nH]c2ccccc2c1C | i | i | 41* | i | i | 196%* | i | i | i
COc1ccc(NC(=S)N(CCN2CCOCC2)C2CCN(C(C)=O)CC2)cc1Cl | i | i | 69* | i | i | i | i | i | i
CN(C)CCN(C(=O)c1ccc(N2C(=O)CCC2=O)cc1)c1nc2cc3c(cc2s1)OCCO3 | i | i | i | i | i | . | . | . | .
Cc1ccc(S(=O)(=O)N2CCc3ccccc3C2)cc1 | i | i | i | i | i | . | . | . | .
Cc1cccc(OCC(=O)NC2CCCC2)c1 | i | i | i | i | i | . | . | . | .
O=C(Cc1ccc(Cl)cc1Cl)OCC(=O)N1CCN(C(=O)c2ccco2)CC1 | i | i | 29* | i | i | i | i | i | i
O=C1CCCC2=C1C(c1ccc(Cl)cc1)n1c(s/c(=C\c3ccc4ccncc4c3)c1=O)=N2 (stereo not given) | 14* | i | i | i | i | . | . | . | . | RGS4 inh valid=42%*;RGS4 uninduced=i;M3R basal Ca ctr=196%*
CCOC(=O)C(=O)C1=C(N2CCOCC2)/C(=C\c2ccc(F)cc2)CC1 | 7.7* | i | 27* | i | i | 220%* | i | i | 45* | RGS4 inh valid=7.0%*;RGS4 uninduced=i;M3R basal Ca ctr=21%*
